Assay outcomes from PubChem.
A selection: hits, their analogues and other compounds. The true share with any hit is near 2.1%.
Hck-Nef inh: inhibitors of Nef-activated human Hck kinase, primary screen, biochemical, Z-Lyte FRET, 384-well, Hck-YEEI; Tyrosine-protein kinase HCK (Homo sapiens), P08631; Recombinant Hck-YEEI plus Nef, Z-Lyte FRET kinase assay; inhibition, % at 20 µM; actives 0.68% (n = 220,000);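 active = Hck-Nef kinase inhibition above about 50%, limit read from the data; inactive = inhibition below that limit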;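 also: 0% = DMSO with Hck plus Nef and 100% = Hck alone without Nef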
Runt-CBFb FRET: inhibitors of RUNX1 Runt–CBFb binding, primary screen, biochemical, FRET, Cerulean-Runt, Venus-CBFb, uHTS. inhibition, % at 20 µM. Runt-related transcription factor 1 (Homo sapiens) + Core-binding factor subunit beta …. Cerulean-Runt/Venus-CBFb FRET ratio 530/480, 1 h. actives 0.46% (n = 220,000). AID 1496, 2009;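 active = inhibition over about 50% at 20 µM in the single-dose screen, limit read from the data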;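 also: 0% = DMSO wells and 100% = excess unlabeled CBFb competitor control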
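Measured by: fluorescence energy transfer, 422 nm excitation, 530/480 nm emission; Assay system: Cerulean-Runt domain; Medium: Tris pH 7.5 buffer with BSA; Measure: loss of energy transfer signal; Controls: 5 µM unlabeled CBFb as full-inhibition high control; Incubation: protein complex preformed 1 h, compound exposure 1 h, room temperature, dark.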
Runt-SMMHC FRET: inhibitors of RUNX1 Runt–CBFb-SMMHC binding, primary screen, biochemical, FRET, Cerulean-Runt, Venus-CBFb-SMMHC, uHTS. Runt-related transcription factor 1 (Homo sapiens) + Core-binding factor subunit beta …. Cerulean-Runt/Venus-CBFb-SMMHC FRET ratio 530/480, 1 h. AID 1434, 2008. inhibition, % at 20 µM. actives 0.74% (n = 220,000);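 active = mean inhibition across duplicate retests at 20 µM reaching about 50%, limit read from the data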;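 also: 0% = DMSO wells and 100% = wells with excess untagged CBFb-SMMHC; inhibitors lower the FRET ratio by blocking Runt binding to CBFb-SMMHC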
p97 inhibitor: inhibitors of human p97 ATPase, primary screen, biochemical; actives 0.42% (n = 220,000); AID 1481, 2009; Transitional endoplasmic reticulum ATPase (Homo sapiens), P55072; inhibition, % at 8 µM; recombinant p97 ATPase, Kinase-Glo ATP luminescence, 3 h; in the data active = inhibition above about 15%;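 also: 0% = DMSO vehicle and 100% = wells lacking enzyme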
Target sequence (P55072 whole entry, looked up): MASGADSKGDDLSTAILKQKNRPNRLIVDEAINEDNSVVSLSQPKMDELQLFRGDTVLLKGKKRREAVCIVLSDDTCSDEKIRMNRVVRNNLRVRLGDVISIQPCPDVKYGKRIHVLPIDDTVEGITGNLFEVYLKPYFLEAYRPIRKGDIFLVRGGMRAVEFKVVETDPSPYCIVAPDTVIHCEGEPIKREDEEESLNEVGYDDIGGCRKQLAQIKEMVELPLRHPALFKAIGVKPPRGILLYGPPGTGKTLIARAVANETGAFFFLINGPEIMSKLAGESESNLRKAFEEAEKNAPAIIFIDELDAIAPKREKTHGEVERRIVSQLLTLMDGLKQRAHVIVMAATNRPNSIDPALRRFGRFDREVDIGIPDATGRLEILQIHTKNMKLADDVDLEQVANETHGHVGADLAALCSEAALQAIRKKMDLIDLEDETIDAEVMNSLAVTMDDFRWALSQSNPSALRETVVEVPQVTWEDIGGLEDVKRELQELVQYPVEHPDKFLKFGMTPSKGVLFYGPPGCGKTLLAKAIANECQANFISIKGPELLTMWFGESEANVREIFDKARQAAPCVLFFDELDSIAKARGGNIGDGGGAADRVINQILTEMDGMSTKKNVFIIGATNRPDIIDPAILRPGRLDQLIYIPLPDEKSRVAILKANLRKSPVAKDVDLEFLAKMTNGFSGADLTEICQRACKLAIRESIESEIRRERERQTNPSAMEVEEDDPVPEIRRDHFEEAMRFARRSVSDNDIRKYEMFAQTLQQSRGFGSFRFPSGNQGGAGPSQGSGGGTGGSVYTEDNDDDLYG
TbHK1 inh: Trypanosoma brucei hexokinase 1 inhibitors, primary screen, biochemical, G6PDH-coupled NADH absorbance, MLSCN library; recombinant TbHK1, G6PDH-coupled NADH A340; hexokinase 1 [Trypanosoma brucei]; AID 1430, 2008; inhibition, % at 10 µM; actives 0.11% (n = 220,000);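 active = inhibition of 50% or more in the single-dose primary screen; inactive = inhibition below 50%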
RanGTP-Impb inh: inhibitors of RanGTP-importin-beta interaction, primary screen, biochemical, FRET, CFP-Ran, YFP-importin-beta, homogeneous; actives 1.1% (n = 300,000); cell-free CFP-Ran/YFP-importin-beta FRET ratio; inhibition, % (concentration not given with the values); AID 2216, 2009;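 active = more than half of the replicate wells show a fall in the fluorescence ratio signal beyond about 16%, limit read from the data, passing the limit was not always enough; inconclusive = exactly half of the replicate wells pass the set limit; inactive = fewer than half of replicates pass the limit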;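 also: 0% = DMSO wells and 100% = Ran loaded with GDP instead of GTP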
* hit, by the source's call; ? = inconclusive; · = no result given.

SMILES	Hck-Nef inh	Runt-CBFb FRET	Runt-SMMHC FRET	p97 inhibitor	TbHK1 inh	RanGTP-Impb inh
COc1ccccc1CNC(=O)COC(=O)Cc1ccc(F)cc1	·	·	·	·	·	0
O=C1NC(=S)S/C1=C\c1ccc2ccccc2c1	·	·	·	·	·	-6
O=C(O)C1CCCCC1C(=O)NCCc1ccccc1 (stereo unspecified)	0	0	1	-4	2	1
CC(Nc1nc(-c2ccc3c(c2)NC(=O)CO3)cs1)c1ccccc1 (stereo unspecified)	137*	0	-1	3	-2	-2
COc1ccccc1CCNC(=O)c1cc(-c2ccncc2)nc2ccc(Br)cc12	51*	-4	-5	13	-17	1
N#C/C(=C\c1ccccc1)C(=O)NCc1ccc(F)cc1	·	·	·	·	·	1
CCC(CC)c1nnc(NC(=O)C2COc3ccccc3O2)s1 (stereo unspecified)	0	-1	1	-1	0	21*
CCOC(=O)NC(Nc1sc2c(c1C(=O)OC)CCN(C)C2)(C(F)(F)F)C(F)(F)F	0	38	47	2	-3	57*
CCOC(=O)C(C(=O)OCC)C(C)C#CCN1CCCCC1 (stereo unspecified)	-2	0	0	-1	0	3
Cc1cccn2c(=O)c3cc(C(=O)N4COCC4(C)C)n(Cc4ccccc4)c3nc12	·	·	·	·	·	-1
COC(=O)CC(=O)CSc1nc2c(cc1C#N)CCC2	4	49	32	-1	-15	4
O=C(c1nc2ccc(Cl)cn2c1CN1CCC[C@H]1CO)N1CCCCCCC1	·	·	·	·	·	22*
CC(C)(C)OC(=O)N1CC=C2C(C#N)=C(N)C(C#N)(C#N)[C@H](c3cccnc3)[C@H]2C1	-2	16	29	4	-3	18*
COC(/C=C/Nc1ccc(OC)cc1)=C(C#N)C#N	-1	0	0	1	-5	-4
Cc1cccc(CNC(=O)C2CCC(=O)N(C3CCCCCC3)C2)c1 (stereo unspecified)	·	·	·	·	·	4
O=C(O)CN1C(=O)C2C3CC(C2C1=O)C1C(c2ccc(F)cc2)c2sc(=O)[nH]c2SC31 (stereo unspecified)	24	33	26	3	1	79*
COc1cc(NC(=O)c2ccc([N+](=O)[O-])o2)ccc1NC(=O)c1cccs1	35	-1	-5	0	-12	4
CCOC(=O)c1c(NC(C)=O)sc2c1CCN(Cc1ccccc1)C2	·	·	·	·	·	87*
CCNC(=O)/C(C#N)=C/c1c(N2CCOCC2)nc2ccccn2c1=O	15	63*	81*	7	-16	9
Cc1ccc(NC(=O)c2cc3ccccc3oc2=N)cc1	·	·	·	·	·	-6
Cc1cc(C)c(C#N)c(SCc2nc3ccccc3[nH]2)n1	6	4	13	1	-2	19*
O=C(CC(C(=O)O)c1c[nH]c2ccccc12)c1ccccc1 (stereo unspecified)	32	1	3	3	-2	42*
C=CCc1cc(/C=C/c2nc(O)c([N+](=O)[O-])c(=O)[nH]2)cc(OC)c1O	32	38	80*	4	-11	34*
O=C(CCn1cnc2ccccc2c1=O)Nc1cccc(Cl)c1Cl	-8	-1	0	3	1	8
Cc1ccc2nc3c(cc2c1)c(C)nn3-c1ccccc1	·	·	·	·	·	61*
SMILES	Hck-Nef inh	Runt-CBFb FRET	Runt-SMMHC FRET	p97 inhibitor	TbHK1 inh	RanGTP-Impb inh
CC1CN(S(=O)(=O)c2ccc(C(=O)Nc3sc4c(c3C(N)=O)CCN(C)C4)cc2)CC(C)O1 (stereo unspecified)	-3	0	5	4	-14	·
CC(=O)c1sc2nc(C)cc(C)c2c1N	20	28	78*	4	-3	9
CN(C)S(=O)(=O)c1ccc2[nH]cc(/C=C/c3nc4ccccc4c(=O)n3-c3ccccc3)c2c1	1	-46	-35	-1	-6	29*
Cc1c(O)ccc2cc(S(=O)(=O)c3ccccc3)c(=O)oc12	·	·	·	·	·	132*
Cc1cc(N2C(=O)C(O)=C(C(=O)c3cc4ccccc4o3)C2c2ccc(Br)cc2)no1 (stereo unspecified)	·	·	·	·	·	47*
CCc1ccc(-c2cn3nc(-c4ccccc4)cnc3n2)cc1	4	2	12	9	-12	21*
COc1ccc(C2c3ccc(O)cc3Oc3ncn(Cc4ccco4)c(=N)c32)cc1 (stereo unspecified)	18	97*	28	12	-1	3
CC(=O)c1cc2c(cc1N/C(=N/S(=O)(=O)c1ccc(C)cc1)c1ccccc1)OCO2	-2	0	-1	-5	37	23*
CC1CCc2sc3ncn4nc(C(=O)NCc5ccco5)nc4c3c2C1 (stereo unspecified)	-4	-2	-4	7	-1	120*
Nc1nc(N)nc(-c2ccc(Oc3ccccc3)cc2)n1	19	-2	-1	5	7	5
Cc1ccc(C2C(C#N)=C(N)Oc3cc(N)ccc32)cc1 (stereo unspecified)	·	·	·	·	·	90*
CCOC(=O)N1CCN(c2ccccc2OC)CC1	16	1	1	-3	-9	2
N#C/C(=C\c1c(Oc2ccc(Cl)cc2)nc2ccccn2c1=O)C(=O)NC1CCS(=O)(=O)C1 (stereo unspecified)	·	·	·	·	·	51*
CCn1cc(C2C3=C(CC(C)(C)CC3=O)N(c3ccccc3)C3=C2C(=O)CC(C)(C)C3)c(C)n1	8	23	82*	3	-10	?
COc1ccc(C)cc1S(=O)(=O)Nc1ccccc1	1	0	-1	-5	-2	7
CC(=O)c1ccc(S(=O)(=O)N2CCN(C(=O)CSC(=S)N3CCCC3)CC2)cc1	·	·	·	·	·	2
CCn1c(CN2CCOCC2)nnc1SCC(=O)Nc1ccccc1Cl	·	·	·	·	·	3
COc1ccccc1NC(=O)C1C2C=CC(O2)C1C(=O)O (stereo unspecified)	-1	2	9	4	3	3
CCN1C(=O)/C(=C2/C=Cc3cc(C)ccc3N2CC)N(C)C1=S	2	8	0	-8	-21	-3
CNC(=S)c1cc(C(C)(C)C)c(O)c(C(C)(C)C)c1	15	-1	-1	3	-11	3
